Assay [1] has as its system A549. Nature of the assay: Cytotoxicity against human A549 cells after 24 hrs by MTT assay. The assay is classed as functional, cell-based. The following applies: A549, 24 h. The procedure, abridged:
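A549 cells kept in DMEM with 10% FBS and 1% penicillin/streptomycin at 37 °C, 5% CO2, then seeded at 3 × 10³ per well. Exposure 24 h to test agents at 1–12000 nM (DMSO stocks; 0.4% DMSO negative control), 8 wells per concentration. Surviving cells counted by colorimetric MTT (5 mg/mL in PBS). EC50 averaged over three to six experiments.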

Assay [2] has as its system A549. Briefly: Effect on microtubule network in human A549 cells assessed as microtubule depolymerization and tubulin clustering at 1 uM after 8 hrs by immunofluorescence microscopic analysis. The format is functional, cell-based. The procedure, abridged: (§1)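 A549 cells grown on 11 mm glass coverslips at 2 × 10⁴ cells each. Exposure to compounds at 1 and 5 µM for 8 h at 37 °C, 5% CO2, with 0.5% DMSO as negative control. Cells fixed in 4% paraformaldehyde and stained with mouse monoclonal anti-α-tubulin, then Alexa Fluor488 goat anti-mouse IgG (1:200). Fluorescence microscopy, effect scored semi-quantitatively by '+' grades.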

The species entered for the next assay is Bos taurus. Briefly: Inhibition of bovine brain tubulin polymerization after 1 hr. A digest of the protocol:
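Purified bovine brain tubulin polymerized with 10% DMSO present and test agent at 10 µM. Incubation 1 h, then preparations examined by Allen video-enhanced microscopy.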

The subject of assay [3] is A549. Briefly: Effect on microtubule network in human A549 cells assessed as microtubule depolymerization and tubulin clustering at 5 uM after 8 hrs by immunofluorescence microscopic analysis. The format is functional, cell-based. The procedure, abridged:
as §1

Assay [4] concerns A549. Nature of the assay: Effect on microtubule network in human A549 cells assessed as microtubule depolymerization at 1 uM after 8 hrs by immunofluorescence microscopic analysis. The format is functional, cell-based. The procedure, abridged:
as §1

The test system of a further assay is A549 (Homo sapiens). Briefly: Effect on microtubule network in human A549 cells assessed as tubulin clustering formation after 8 hrs by immunofluorescence microscopic analysis.
Assay [5] relates to A549. Briefly: Effect on microtubule network in human A549 cells assessed as microtubule binding at 1 uM after 8 hrs by immunofluorescence microscopic analysis. The assay is classed as functional, cell-based.

Active and inactive are the calls of the source. The rule behind the calls is not given here.

`COc1cc2c(c(OC)c1OC)-c1ccc(OC)c(=O)cc1[C@@H](NC(=O)CCCCCC(=O)OC1C3CC4CC1CC(OC(=O)[C@H](O)[C@@H](NC(=O)OC(C)(C)C)c1ccccc1)(C4)C3)CC2` (mixture of isomers): the EC50 in the assay with A549 [1] stood at 73 nM. Also, the outcome in the assay on A549 [2] and in the assay with A549 [3] was Active. Also, in the assay filed under Bos taurus, the inhibition result was “Active”.

Molecule `COc1cc2c(c(OC)c1OC)-c1ccc(OC)c(=O)cc1[C@@H](NC(=O)CCCCCC(=O)Oc1ccccc1)CC2` came in with an EC50 in the assay with A549 [1] of 5700 nM. The outcome with A549 [4] was Active.

On to `COc1cc2c(c(OC)c1OC)-c1ccc(OC)c(=O)cc1[C@@H](NC(=O)CCCCCC(=O)OC1C3CC4CC(C3)CC1C4)CC2` (stereo not given in full), for which the response in the assay on A549 [1] was half-maximal at 6 nM (EC50). In addition, the outcome with A549 [2] and in the assay with A549 (Homo sapiens) was Active.

In the assay with A549 [1], `COc1cc2c(c(OC)c1OC)-c1ccc(OC)c(=O)cc1[C@@H](NC(=O)CCCCCCC(=O)OC1C3CC4CC1CC(OC(=O)[C@H](O)[C@@H](NC(=O)OC(C)(C)C)c1ccccc1)(C4)C3)CC2` (mixture of isomers) returned an EC50 of 2 nM. Further, the outcome in the assay with A549 [2] was Active.

In the assay with A549 [1], `COc1cc2c(c(OC)c1OC)-c1ccc(OC)c(=O)cc1[C@@H](NC(C)=O)CC2` [COLCHICINE] returned a half-maximal effective concentration (EC50) of 27 nM. Also, in the assay with A549 [4], the outcome was Active.

`CC(=O)O[C@H]1C(=O)[C@@]2(C)[C@H]([C@H](OC(=O)c3ccccc3)[C@]3(O)C[C@H](OC(=O)[C@H](O)[C@@H](NC(=O)c4ccccc4)c4ccccc4)C(C)=C1C3(C)C)[C@]1(OC(C)=O)CO[C@@H]1C[C@@H]2O` [PACLITAXEL] displayed an EC50 with A549 [1] of 4.6 nM. Also, the outcome in the assay with A549 [5] was Active.

The molecule `COc1cc2c(c(OC)c1OC)-c1ccc(OC)c(=O)cc1[C@@H](NC(=O)CCCCCCCC(=O)OC1C3CC4CC(C3)CC1C4)CC2` (stereo not given in full) showed an EC50 in the assay on A549 [1] of 3800 nM. In addition, the result in the assay on A549 [2] was Active.

`COc1cc2c(c(OC)c1OC)-c1ccc(OC)c(=O)cc1[C@@H](NC(=O)CCCCCCC(=O)OC1C3CC4CC(C3)CC1C4)CC2` (stereo not given in full): the EC50 in the assay on A549 [1] turned out to be 5 nM. In addition, the result in the assay on A549 [2] was Active.

In the assay with A549 [1], `COc1cc2c(c(OC)c1OC)-c1ccc(OC)c(=O)cc1[C@@H](NC(=O)CCCC(=O)OC1C3CC4CC(C3)CC1C4)CC2` (stereo not given in full) showed an EC50 of 200 nM. In the assay on A549 [4], the outcome was Active.

The molecule `COc1cc2c(c(OC)c1OC)-c1ccc(OC)c(=O)cc1[C@@H](NC(=O)CCCCC(=O)OC1C3CC4CC(C3)CC1C4)CC2` (stereo not given in full) came in with a concentration giving a half-maximal response (EC50) in the assay on A549 [1] of 830 nM. For the same molecule, in the assay with A549 [2], the result was Active.

Turning to `COc1cc2c(c(OC)c1OC)-c1ccc(OC)c(=O)cc1[C@@H](NC(=O)CCCCCC(=O)OC1CCCCC1)CC2`, in the assay with A549 [1], the 50% effective concentration (EC50) stood at 4.8 nM. Moreover, in the assay on A549 [2], the outcome was Active.

`COc1cc2c(c(OC)c1OC)-c1ccc(OC)c(=O)cc1[C@@H](NC(=O)CCCCCCCCCCCOC(=O)[C@H](O)[C@@H](NC(=O)OC(C)(C)C)c1ccccc1)CC2` displayed a concentration giving a half-maximal response (EC50) in the assay with A549 [1] of 41 nM. Also, the outcome in the assay with A549 [2] was Active.

Consider `COc1cc2c(c(OC)c1OC)-c1ccc(OC)c(=O)cc1[C@@H](NC(=O)CCCCCC(=O)OC(C)C)CC2`, for which, in the assay with A549 [1], the 50% effective concentration (EC50) was 30 nM. Besides, the outcome in the assay with A549 [2] was Active.

Regarding `COc1cc2c(c(OC)c1OC)-c1ccc(OC)c(=O)cc1[C@@H](NC(=O)CCCC(=O)OC1C3CC4CC1CC(OC(=O)[C@H](O)[C@@H](NC(=O)OC(C)(C)C)c1ccccc1)(C4)C3)CC2` (mixture of isomers), the midpoint of the response in the assay on A549 [1], the EC50, lay at 220 nM. That is a sub-micromolar value.

As to `COC(=O)CCCCCC(=O)N[C@H]1CCc2cc(OC)c(OC)c(OC)c2-c2ccc(OC)c(=O)cc21`, the EC50 with A549 [1] was 32 nM. In the assay with A549 [4], the result was Active.

Take `COc1cc2c(c(OC)c1OC)-c1ccc(OC)c(=O)cc1[C@@H](NC(=O)CCCCCC(=O)OC13CC4CC(CC(C4)C1)C3)CC2`: the EC50 in the assay with A549 [1] was 11 nM. Moreover, the result in the assay with A549 [2] was Active.

`COc1cc2c(c(OC)c1OC)-c1ccc(OC)c(=O)cc1[C@@H](NC(=O)CCCCCCCC(=O)OC13CC4CC(CC(C4)C1)C3)CC2` had a concentration for a half-maximal effect (EC50) in the assay with A549 [1] of 29 nM.
